Among the data in ChEMBL document CHEMBL1142586, “Bisnortriterpenes from Salacia madagascariensis” (J Nat Prod, 2005) are selectivity ratio, IC50 and IC90 values, retold here.

≈ marks a conversion by molar mass, not a printed value.

Series [1] in a line: Selectivity index, ratio of IC50 for african green monkey (Cercopithecus aethiops) Vero cells to IC50 for Plasmodium falciparum D6. In kind it is toxicity, cell-based. To be noted: read-out: Selectivity Index. Put shortly:
(§1)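 The index was calculated as the VERO (monkey kidney cell line) IC50 divided by the IC50 against the respective P. falciparum clone.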

Series [2] has as its system Plasmodium falciparum. Kind of series: Antiplasmodial activity against Plasmodium falciparum D6. In kind it is functional, organism-based.
The test system of series [3] is Leishmania donovani. Kind of series: Antileishmanial activity against Leishmania donovani promastigotes after 48 hrs by alamar blue assay. In kind it is functional, organism-based. The procedure, abridged: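 IC50 (µg/mL) was determined in two separate tests against Leishmania donovani, and the mean of the tests was reported. IC90 was also determined.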
(In general: Alamar Blue is a resazurin reagent that responds to reducing activity.)

Series [4] relates to Plasmodium falciparum. Kind of series: Antiplasmodial activity against Plasmodium falciparum W2. In kind it is functional, organism-based.
Series [5] relates to Staphylococcus aureus. In words: Antimicrobial activity against methicillin-resistant Staphylococcus aureus by NCCLS method. In kind it is functional, organism-based.
Series [6] concerns Leishmania mexicana. Kind of series: Antileishmanial activity against Leishmania mexicana. In kind it is functional, organism-based.
The nature of series [7]: Selectivity index, ratio of IC50 for african green monkey VERO cells to IC50 for Leishmania donovani. Type of series: toxicity, cell-based. The settings on record: read-out: Selectivity Index. Put shortly:
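The index was calculated as the VERO cell IC50 divided by the mean IC50 against L. donovani from the two tests.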

Series [8] relates to Mycobacterium intracellulare. In words: Antimicrobial activity against Mycobacterium intracellular by alamar blue test. In kind it is functional, organism-based.
Series [9] has as its system Staphylococcus aureus. Kind of series: Antimicrobial activity against Staphylococcus aureus by NCCLS method. In kind it is functional, organism-based.
Series [10] is described as follows: Selectivity index, ratio of IC50 for african green monkey (Cercopithecus aethiops) Vero cells to IC50 for Plasmodium falciparum W2. In kind it is toxicity, cell-based. To be noted: read-out: Selectivity Index. Put shortly:
as §1

Series [11] relates to Vero. Kind of series: Cytotoxicity against african green monkey Vero cells. In kind it is cell-based. To be noted: Chlorocebus sabaeus.

For orientation: IC50 means the point on the concentration scale where inhibition reaches its midpoint. One may read the IC90 as the concentration needed for an effect of 90%. As for `C=C1CC[C@]2(C)CC[C@]3(C)C4=CC=C5C(=CC(=O)C(O)=C5C)[C@]4(C)CC[C@@]3(C)[C@@H]2C1` [ISOIGUESTERIN], the values for the selectivity ratio in [1], in series [7] and in [10] were 3.4, 50 and 3.9, respectively. Further, the IC50 in series [2] came to 0.2 µg/mL (≈ 0.494 µM); in series [3] it was 0.032 µg/mL (≈ 0.0791 µM); in [4] it was 0.17 µg/mL (≈ 0.42 µM); in series [5], 0.85 µg/mL (≈ 2.1 µM); in series [6], 0.035 µg/mL (≈ 0.0865 µM); in [8] it was 4.5 µg/mL (≈ 11.1 µM). Further, the IC50 is 0.85 µg/mL (≈ 2.1 µM) in series [9] and 1.6 µg/mL (≈ 3.95 µM) in series [11]. This compound returned an IC90 in series [3] of 0.055 µg/mL (≈ 0.136 µM).
In the case of `C[C@@H]1CC[C@H]2[C@@H](C)C(=O)O[C@@H]3O[C@@]4(C)CC[C@@H]1[C@]32OO4` [ARTEMISININ], in series [4], the IC50 was determined as 0.0018 µg/mL (≈ 0.00638 µM).
Take `CC1=C(O)C(=O)C=C2C1=CC=C1[C@@]2(C)CC[C@@]2(C)[C@@H]3C[C@@H](CO)CC[C@]3(C)CC[C@]12C`: the selectivity ratio in series [1], in series [7] and in [10] was 31 throughout. The IC50 worked out at 0.068 µg/mL (≈ 0.161 µM) in series [2]; 0.027 µg/mL (≈ 0.0639 µM) in [3]; 0.068 µg/mL (≈ 0.161 µM) in [4]; 0.7 µg/mL (≈ 1.66 µM) in [5]; 15 µg/mL (≈ 35.5 µM) in series [8]; 0.65 µg/mL (≈ 1.54 µM) in series [9]. In series [11], this compound returned an IC50 of 2.1 µg/mL (≈ 4.97 µM). The compound further showed an IC90 in [3] of 0.057 µg/mL (≈ 0.135 µM).
In the case of `C[C@@H]1[C@H](O)[C@@H](C)/C=C/C=C/C=C/C=C/C=C/C=C/C=C/[C@H](O[C@@H]2O[C@H](C)[C@@H](O)[C@H](N)[C@@H]2O)C[C@@H]2O[C@](O)(C[C@@H](O)C[C@@H](O)[C@H](O)CC[C@@H](O)C[C@@H](O)CC(=O)O[C@H]1C)C[C@H](O)[C@H]2C(=O)O` [AMPHOTERICIN B], the IC50 in [3] was 0.11 µg/mL (≈ 0.119 µM); in [11], 6.5 µg/mL (≈ 7.03 µM). This compound also came in with an IC90 in series [3] of 0.23 µg/mL (≈ 0.249 µM). Besides, in [7], the selectivity ratio came out at 59.
